The values below come from ChEMBL document CHEMBL4819071, “Design, synthesis and in-vitro evaluation of fluorinated triazoles as multi-target directed ligands for Alzheimer disease” (Bioorg Med Chem Lett, 2021).

In data set [1] the target is T1, Amyloid-beta precursor protein (Homo sapiens, UniProt P05067). The data set is described as follows: Inhibition of amyloid beta (1 to 42 ) (unknown origin) self aggregation at 40 uM after 24 hrs by thioflavin-T fluorescence method. A digest of the protocol: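 Aβ42 (10 µM) incubated with compound (40 µM) for 24 h at 37 °C. Fibril formation quantified by Thioflavin T and given as percent of Aβ42 left to fibrillate alone. n = 3, Dunnett test.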

A short description of data set [2]: (§1) Cytotoxicity against rat PC-12 cells assessed as cell viability at 40 uM measured after 24 hrs by Alamar blue assay relative to control. As to conditions: PC-12 cells, read-out: Activity. The format is cell-based. A digest of the protocol: (§2)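 PC-12 neuronal cells incubated 24 h with compound at 40 µM. Viability read with Alamar Blue and expressed as percent of untreated cells.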

In data set [3] the target is T1, Amyloid-beta precursor protein. The experiment in a line: Inhibition of amyloid beta (1 to 42 ) (unknown origin) self aggregation at 40 uM measured after 24 hrs in presence of copper ion by thioflavin-T fluorescence method. A digest of the protocol:
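Aβ42 (10 µM) incubated with Cu2+ (10 µM) and compound for 24 h at 37 °C with shaking at 180 rpm. Percent fibril formation determined by Thioflavin T. Compared against Aβ42 alone and Aβ42 + Cu2+ by Dunnett test. n = 3.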

Data set [4] deals with PC-12. The data set is described as §1. The format is cell-based. The conditions noted are these: pc-12, 24 h, 40 µM. The procedure, abridged: as §2
Data set [5] can be described thus: Metal chelating activity assessed as Fe3+-compound complex formation by measuring hyperchromic shift at 50 uM incubated for 30 mins by UV-visible spectrophotometry.
Data set [6] can be described thus: Metal chelating activity assessed as Cu2+-compound complex formation by measuring hyperchromic shift at 50 uM incubated for 30 mins by UV-visible spectrophotometry.
Data set [7] in a line: Metal chelating activity assessed as Zn2+-compound complex formation by measuring hyperchromic shift at 50 uM incubated for 30 mins by UV-visible spectrophotometry.
For data set [8], the system named is PC-12. The experiment in a line: Anti-inflammatory activity in rat PC-12 cells assessed as decrease in LPS-stimulated ROS accumulation at 40 uM measured after 24 hrs by DCFH-DA staining based FACS […] assay. Type of data set: functional, cell-based. The procedure, abridged:
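PC-12 cells inflamed with LPS (10 µg/mL), then treated with compound at 40 µM for 24 h. ROS measured by DCFDA flow cytometry. Cells gated on FSC/SSC, singlets selected (FSC area vs height), and dead cells excluded by propidium iodide. The percentage of DCFDA ROS-high live cells was taken from the FL1 vs FSC dot plot quadrant. n = 3.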

The nature of data set [9]: Metal chelating activity assessed as Fe3+-compound complex formation at compound:Fe3+ concentration ratio of 1:1 to 1:5 incubated for 30 mins by UV-visible spectrophotometry. A digest of the protocol: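 Compound combined with Fe3+ at compound:Fe ratios 1:1, 1:3 and 1:5 in HEPES buffer at room temperature. UV–vis spectra recorded over about 250–350 nm.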
In data set [10] the target is T1, Amyloid-beta precursor protein. The data set is described as follows: Inhibition of amyloid beta (1 to 42 ) (unknown origin) self aggregation measured after 24 hrs by thioflavin-T fluorescence method.
Data set [11] in a line: Metal chelating activity assessed as Cu2+-compound complex formation at compound:Cu2+ concentration ratio of 1:1 to 1:6 incubated for 30 mins by UV-visible spectrophotometry. The procedure, abridged:
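Compound titrated with Cu2+ at compound:Cu ratios 1:1 to 1:6 in HEPES buffer at room temperature. UV–vis spectra recorded over about 240–320 nm. Absorbance plotted against ratio and fitted linearly.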

Data set [12] in a line: Metal chelating activity assessed as Zn2+-compound complex formation at incremental dose of compound incubated for 30 mins by UV-visible spectrophotometry.

The source made the active and inactive calls. No cut-off for these calls is given here. A value given as a limit tells only on which side of the number the result lay.

T1 sequence (P05067 whole entry): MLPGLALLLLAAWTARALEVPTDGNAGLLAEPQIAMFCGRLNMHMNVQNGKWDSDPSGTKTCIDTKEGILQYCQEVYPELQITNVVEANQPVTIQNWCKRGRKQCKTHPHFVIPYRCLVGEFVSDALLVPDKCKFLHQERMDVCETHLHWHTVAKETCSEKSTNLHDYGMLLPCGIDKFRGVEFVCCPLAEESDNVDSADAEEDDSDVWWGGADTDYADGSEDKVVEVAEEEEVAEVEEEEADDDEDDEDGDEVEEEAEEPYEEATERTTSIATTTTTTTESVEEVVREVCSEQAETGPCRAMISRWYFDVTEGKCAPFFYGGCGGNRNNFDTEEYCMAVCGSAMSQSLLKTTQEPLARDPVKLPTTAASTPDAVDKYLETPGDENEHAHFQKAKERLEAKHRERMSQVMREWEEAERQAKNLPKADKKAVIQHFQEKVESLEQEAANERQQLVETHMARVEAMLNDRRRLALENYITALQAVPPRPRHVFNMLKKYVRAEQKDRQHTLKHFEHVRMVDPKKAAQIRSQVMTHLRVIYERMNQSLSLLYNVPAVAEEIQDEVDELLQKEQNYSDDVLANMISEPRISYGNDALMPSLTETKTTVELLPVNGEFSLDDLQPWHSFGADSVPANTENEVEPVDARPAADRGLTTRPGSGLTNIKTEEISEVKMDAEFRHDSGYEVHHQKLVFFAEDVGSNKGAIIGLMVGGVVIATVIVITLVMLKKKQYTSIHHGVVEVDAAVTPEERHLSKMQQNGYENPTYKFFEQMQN

As a reminder, the inhibition is the drop in the measured response relative to a control, in per cent. As to `Cc1ccc(NC(=O)c2cn(-c3ccc(C(O)(C(F)(F)F)C(F)(F)F)cc3)nn2)cc1C`, the inhibition entry in [1] is “Active”. In addition, the viability at 24 h, 40 µM in data set [2] was greater than 60%.
As to `O=C(Nc1ccccc1)c1cn(-c2ccc(C(O)(C(F)(F)F)C(F)(F)F)cc2)nn1`, in [1], the inhibition entry was “inactive”. Also, the viability at 24 h, 40 µM in [2] is greater than 60%.
Take `COc1ccc(-n2cc(CNc3ccc(C(O)(C(F)(F)F)C(F)(F)F)cc3)nn2)cc1OC`: the inhibition result in data set [1] is “Active”. For the same molecule, the viability at 24 h, 40 µM in data set [2] is greater than 60%. The inhibition in data set [3] is less than 50%.
As to `Cc1ccc(-n2cc(CNc3ccc(C(O)(C(F)(F)F)C(F)(F)F)cc3)nn2)cc1C`, in data set [1], the inhibition result is “inactive”. In addition, the viability at 24 h, 40 µM in [2] is greater than 60%.
As for `O=C(Nc1ccc(C(O)(C(F)(F)F)C(F)(F)F)cc1)c1cn(-c2ccccc2)nn1`, the Activity result in the data set with PC-12 [4] was “Toxic”.
The IC50 is the concentration at which inhibition is half-maximal. Low readings indicate greater potency in that assay, high ones weaker potency in that assay. For the molecule `Cc1ccc(-n2cc(C(=O)Nc3ccc(C(O)(C(F)(F)F)C(F)(F)F)cc3)nn2)cc1C`, the inhibition result in data set [1] was “Active”. Also, the viability at 24 h, 40 µM in data set [2] is greater than 60%. Further, the outcome (in data set [5]; in data set [6]; in data set [7]; in the data set with PC-12 [8]; in data set [9]; in [11]) was Active. The outcome in data set [12] was Active. The IC50 in data set [10] worked out at 4.6 µM. For the same molecule, the inhibition in [3] was less than 50%.
As for `OC(c1ccc(NCc2cn(-c3ccccc3)nn2)cc1)(C(F)(F)F)C(F)(F)F`, the Activity entry in the data set with PC-12 [4] is given as “Toxic”.
